Experimental data as given in ChEMBL document CHEMBL1147080, “Inhibition of hepatitis C virus replication by peroxidation of arachidonate and restoration by vitamin E” (Proc Natl Acad Sci U S A, 2007).
Calls of active or inactive are those of the source. No cut-off for these calls is given here.

What was measured:
Hepatitis C virus [1] = test: Increase of hepatitis C virus replication in Huh7-K2040 cells in delipidated fetal calf serum medium assessed as increase in […] at 40 nM in presence of arachidonate by RT-PCR relative to control; assay type: functional, organism-based; conditions: Hepacivirus hominis
In short: (§1)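 Huh7 cells carrying a genotype 1b subgenomic replicon were seeded on day 0. On day 2 they were moved to medium with 10% delipidated FCS, with or without 0.1 mM BSA-conjugated arachidonate, and given graded vitamin E. After 72 h HCV RNA was quantified by real-time PCR against 36B4 (comparative CT), relative to untreated controls kept in 10% FCS; three independent experiments.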

Hepatitis C virus [2] = test: Increase of hepatitis C virus replication in Huh7-K2040 cells in delipidated fetal calf serum medium in presence of arachidonate by RT-PCR relative to control; assay type: functional, organism-based; conditions: Hepacivirus hominis; in short: as §1
Hepatitis C virus [3] = test: Restoration of hepatitis C virus replication in Huh7-K2040 cells in delipidated fetal calf serum medium assessed as increase in […] 40 nM in absence of arachidonate by RT-PCR relative to control; assay type: functional, organism-based; conditions: Hepacivirus hominis; in short: as §1
Hepatitis C virus [4] = test: Increase in hepatitis C virus replication in Huh7-K2040 cells in presence of delipidated fetal calf serum medium at 0.3 uM by RT-PCR relative to control; assay type: functional, organism-based; conditions: Hepacivirus hominis
In short: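 Replicon-bearing Huh7 cells (genotype 1b subgenomic HCV replicon), 4 × 10^5 cells per 60-mm dish on day 0. On day 2 they were switched to medium with 10% delipidated FCS plus 0.3 μM lipid-soluble vitamin/lipid. Harvested after 72 h. HCV RNA was measured by qRT-PCR, normalized to 36B4 by comparative CT, relative to FCS-cultured controls; mean ± SD of three independent experiments.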

Hepatitis C virus [5] = test: Increase of hepatitis C virus replication in Huh7-K2040 cells in fetal calf serum medium in presence of arachidonate by RT-PCR relative to control; assay type: functional, organism-based; conditions: Hepacivirus hominis
In short: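 Replicon Huh7-K2040 cells were seeded at 4 × 10^5 per 60-mm dish. On day 2 they went into 10% FCS or 10% delipidated FCS with 0.1 mM BSA-conjugated arachidonate, ± 0.3 μM vitamin E. Cells were harvested 72 h later. HCV RNA was determined by qRT-PCR (36B4 reference, comparative CT), relative to FCS controls.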

Hepatitis C virus [6] = test: Restoration of hepatitis C virus replication in Huh7-K2040 cells in presence of delipidated fetal calf serum medium in absence of arachidonate by RT-PCR relative to control; assay type: functional, organism-based; conditions: Hepacivirus hominis; in short: as §1
Hepatitis C virus [7] = test: Increase of hepatitis C virus replication in Huh7-K2040 cells in fetal calf serum medium in absence of arachidonate by RT-PCR relative to control; assay type: functional, organism-based; conditions: Hepacivirus hominis
Hepatitis C virus [8] = test: Inhibition of hepatitis C virus replication in Huh7-K2040 cells in presence of delipidated fetal calf serum medium by RT-PCR; assay type: functional, organism-based, Hepacivirus hominis
In short: (§2)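 Huh7-K2040 replicon cells (4 × 10^5 per 60-mm dish) switched on day 2 to 10% FCS or 10% delipidated FCS with graded BSA-conjugated arachidonate for 72 h. HCV RNA measured by real-time RT-PCR against 36B4 by comparative CT, relative to cells without arachidonate in the same serum. IC50 read from dose–response. Mean ± SD, three independent experiments.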

Hepatitis C virus [9] = test: Inhibition of hepatitis C virus replication in Huh7-K2040 cells in presence of delipidated fetal calf serum medium assessed as increase of malondialdehyde at 0.1 mM relative to control; assay type: functional, Hepacivirus hominis
In short: (§3)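 Huh7 or Huh7-K2040 cells seeded 7 × 10^5 per 60-mm dish. On day 1 switched to 10% FCS or 10% delipidated FCS, with or without 0.1 mM BSA-conjugated arachidonate and 0.3 μM vitamin E, for 16 h. MDA measured by TBARS kit at 532 nm in homogenates of cells pooled from two dishes, normalized to cellular protein. Mean ± SD, three independent experiments.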

Hepatitis C virus [10] = test: Inhibition of hepatitis C virus replication in Huh7-K2040 cells in presence of fetal calf serum medium by RT-PCR; assay type: functional, organism-based, Hepacivirus hominis; in short: as §2
Hepatitis C virus [11] = test: Inhibition of hepatitis C virus replication in Huh7-K2040 cells in presence of delipidated fetal calf serum medium assessed as reduction in viral RNA level at 0.1 mM after 12 hrs relative to control; assay type: functional, Hepacivirus hominis; set-up: scale not given: the % may be the effect or the level left
In short: (§4)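 Time course in Huh7-K2040 cells (7 × 10^5 per 60-mm dish) given 10% delipidated FCS plus 0.1 mM BSA-conjugated arachidonate from day 1. HCV RNA measured by TaqMan real-time RT-PCR, normalized to 36B4 by comparative CT, relative to cells at time 0. Data from a representative experiment.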

Hepatitis C virus [12] = test: Inhibition of hepatitis C virus replication in Huh7-K2040 cells in presence of delipidated fetal calf serum assessed viral RNA level at 0.1 mM by RT-PCR relative to control; assay type: functional, Hepacivirus hominis; set-up: scale not given: the % may be the effect or the level left
In short: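 Huh7-K2040 cells seeded at 4 × 10^5 per 60-mm dish. On day 2 switched to 10% FCS or delipidated FCS with 0.1 mM BSA-conjugated fatty acids for 72 h. HCV RNA measured by real-time RT-PCR in triplicate, normalized to 36B4 by comparative CT, relative to untreated FCS control. Mean ± SD, three independent experiments.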

Hepatitis C virus [13] = test: Reversal of inhibition of hepatitis C virus replication in Huh7-K2040 cells in presence of delipidated fetal calf serum medium assessed as malondialdehyde level at 0.1 mM in presence of vitamin E; assay type: functional, organism-based; conditions: Hepacivirus hominis; in short: as §3
Hepatitis C virus [14] = test: Inhibition of hepatitis C virus replication in Huh7-K2040 cells in presence of delipidated fetal calf serum medium assessed as reduction in viral RNA level at 0.1 mM after 72 hrs relative to control; assay type: functional, Hepacivirus hominis; set-up: scale not given: the % may be the effect or the level left; in short: as §4
Hepatitis C virus [15] = test: Inhibition of hepatitis C virus replication in Huh7-K2040 cells in presence of fetal calf serum medium assessed as increase of malondialdehyde at 0.1 mM relative to control; assay type: functional, Hepacivirus hominis; in short: as §3
Hepatitis C virus [16] = test: Inhibition of hepatitis C virus replication in Huh7-K2040 cells in presence of delipidated fetal calf serum medium assessed as decrease of malonaldehyde at 0.1 mM after 72 hrs relative to control; set-up: scale not given: the % may be the effect or the level left
[17] = Cytotoxicity against human Huh7-K2040 cells in delipidated fetal calf serum medium; assay type: cell-based; conditions: huh-7
In short: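 Huh7-K2040 replicon cells (7 × 10^5 per 60-mm dish) moved on day 1 to medium with 10% delipidated FCS and 0.1 mM BSA-conjugated arachidonate, or to 10% FCS medium. Cells harvested at set times. Growth followed as total cellular protein by BCA, relative to protein at time 0. Data from a representative experiment.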

Hepatitis C virus [18] = test: Inhibition of hepatitis C virus replication in Huh7-K2040 cells in presence of delipidated fetal calf serum medium assessed as increase of malondialdehyde at 0.1 mM after 48 hrs; assay type: functional, organism-based; conditions: Hepacivirus hominis
In short: (§5)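 Huh7-K2040 cells (7 × 10^5 per 60-mm dish) switched on day 1 to 10% delipidated FCS with 0.1 mM BSA-conjugated arachidonate and harvested over a time course up to 72 h. MDA measured by TBARS assay at 532 nm, normalized to protein, relative to cells at time 0. Data from a representative experiment.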

Hepatitis C virus [19] = test: Inhibition of hepatitis C virus replication in Huh7-K2040 in presence of delipidated fetal calf serum medium assessed as increase of malondialdehyde at 0.1 mM after 12 to 24 hrs; assay type: functional, organism-based; conditions: Hepacivirus hominis; in short: as §5
Hepatitis C virus [20] = test: Inhibition of hepatitis C virus replication in Huh7-K2040 cells in presence of fetal calf serum assessed viral RNA level at 0.1 mM by RT-PCR relative to control; assay type: functional, Hepacivirus hominis; set-up: scale not given: the % may be the effect or the level left
In short: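 Huh7-K2040 cells (subgenomic genotype 1b replicon) were seeded at 4 × 10^5 per 60-mm dish. From day 2 they were cultured in 10% FCS with 0.1 mM BSA-conjugated fatty acid for 72 h. HCV RNA was measured by real-time PCR with 36B4 as invariant control (comparative CT), relative to untreated FCS cells; mean ± SD, three independent experiments.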

## VITAMIN E
Hepatitis C virus [1]
  Activity: Active
Hepatitis C virus [2]
  Activity: 190%
Hepatitis C virus [3]
  Activity: Active
Hepatitis C virus [4]
  Activity: Active
Hepatitis C virus [5]
  Activity: inactive
Hepatitis C virus [6]
  Activity: Active
Hepatitis C virus [7]
  Activity: inactive

## O=C1O[C@H]([C@@H](O)CO)C(O)=C1O
Hepatitis C virus [4]
  Activity: inactive

## CCCCC/C=C\C/C=C\C/C=C\C/C=C\CCCC(=O)O [ARACHIDONIC ACID]
Hepatitis C virus [8]
  IC50: 10 µM
Hepatitis C virus [9]
  Activity: 48
Hepatitis C virus [10]
  IC50: 60 µM
Hepatitis C virus [11]
  Activity: 40%
Hepatitis C virus [12]
  Activity: 95%
Hepatitis C virus [13]
  Activity: Active
Hepatitis C virus [14]
  Activity: >90%
Hepatitis C virus [15]
  Activity: 8
Hepatitis C virus [16]
  Activity: >90%
[17]
  Activity: Non-toxic
Hepatitis C virus [18]
  Activity: inactive
Hepatitis C virus [19]
  Activity: Active
Hepatitis C virus [20]
  Activity: 50%

## CCCCCCCC/C=C\CCCCCCCC(=O)O
Hepatitis C virus [12]; Hepacivirus hominis
  Activity: inactive
Hepatitis C virus [4]
  Activity: inactive
Hepatitis C virus [20]; Hepacivirus hominis
  Activity: inactive

## COC1=C(OC)C(=O)C(C/C=C(\C)CC/C=C(\C)CC/C=C(\C)CCC=C(C)C)=C(C)C1=O
Hepatitis C virus [4]
  Activity: Active

## CC/C=C\C/C=C\C/C=C\CCCCCCCC(=O)O [LINOLENIC ACID]
Hepatitis C virus [20]
  Activity: 50%

## CCCCC/C=C\C/C=C\CCCCCCCC(=O)O [LINOLEIC ACID]
Hepatitis C virus [20]
  Activity: 50%
